Reference: article PMC8282703 (Clinical cancer research : an official journal of the …, 2021)
Where “and” joins values, the source holds several entries; their conditions need not be identical. Identical values can stand only once. Like-named read-outs stand apart in the source and are kept apart here.

Experiments:
PKMYT1 = details: cited from earlier work
[1] = twice daily x 5 doses for 2 weeks, in 3-week cycles; cited from earlier work
[2] = Plasma pharmacokinetics of adavosertib; details: human, oral, 300 mg
Wee1 kinase [3] = assay: Nuclear pY15-Cdk1/2 in paired tumor biopsies; format: in vivo, patients
Outline: (§1)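 Expansion-cohort patients got 300 mg once daily on days 1-5 and 8-12 of 21-day cycles, with prophylactic anti-emetics. Paired 18-gauge core needle tumor biopsies were taken on C1D1 and C1D8 before the daily dose, after the 72-h dosing pause on days 6-7. Nuclear marker levels were assessed. pY15-Cdk, γH2AX and pNbs1 were reported as percent nuclear area positive. Patients were grouped by baseline pY15-Cdk.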

advanced solid tumors [4] = assay: Phase 1 trial of adavosertib: tumor response by RECIST 1.1
[5] = tested on: recurrent uterine serous carcinoma; details: adavosertib monotherapy; cited from earlier work
phospho-Cdk1 = details: chemotherapy combinations, cited from earlier work
Wee1 kinase [6] = details: cited from earlier work
[7] = human, in vivo
[8] = tested on: pHH3, γH2AX, RAD51, pNbs1; assay: DNA damage response and mitosis markers in paired tumor biopsies; format: in vivo, patients
Outline: as §1

advanced solid tumors [9] = details: cited from earlier work

In the case of `C=CCn1c(=O)c2cnc(Nc3ccc(N4CCN(C)CC4)cc3)nc2n1-c1cccc(C(C)(C)O)n1` [adavosertib], the “Inhibition of PKMYT1” value (PKMYT1) is given as “does not substantially inhibit PKMYT1”, the “MTD, twice-daily regimen” value [1] is given as 225 mg and the concentration at 72 h [2] is given as > 5 nM. The “Increases in nuclear pY15-Cdk at C1D8” value (Wee1 kinase [3]; 4 of 5 patients with low baseline pY15-Cdk (≤ 2.2% NAP), p < 0.0001) was 192%-1094%, the “Patients with tumor pY15-Cdk levels higher than baseline on C1D8 (pre-dose)” value (Wee1 kinase [3]; of 8 patients with evaluable biopsy pairs (of 5 with low baseline)) was 4 patients and the “Alanine aminotransferase increased, Grade 1-2 (%)” value (human, in vivo) was 11 (26%) patients (%). For the same compound, the “Anemia, Grade 1-2 (%)” value (human, in vivo) was 20 (47%) patients (%), the “Anemia, Grade 3 (%)” value (human, in vivo) was 9 (21%) patients (%) and the “Anemia, any-grade” value (human, in vivo) was 69%. For the same compound, the “Anemia, ≥ grade 3” value (human, in vivo) was 21%, the “Anorexia, Grade 1-2 (%)” value (human, in vivo) was 17 (40%) patients (%) and the “Aspartate aminotransferase increased, Grade 1-2 (%)” value (human, in vivo) was 11 (26%) patients (%). The “Dehydration, Grade 1-2 (%)” value (human, in vivo) was 5 (12%) patients (%), the “Dehydration, Grade 3 (%)” value (human, in vivo) was 1 (2%) patients (%) and the “Diarrhea, Grade 1-2 (%)” value (human, in vivo) was 25 (60%) patients (%). For the same compound, the “Diarrhea, Grade 3 (%)” value (human, in vivo) was 2 (5%) patients (%), the “Dose-limiting toxicities (type)” value (human, in vivo) was “grade 4 hematological toxicity and grade 3 fatigue” and the “Fatigue, Grade 1-2 (%)” value (human, in vivo) was 19 (45%) patients (%). The “Fatigue, Grade 3 (%)” value (human, in vivo) was 3 (7%) patients (%), the “Febrile neutropenia, Grade 3 (%)” value (human, in vivo) was 1 (2%) patients (%) and the “Gastrointestinal adverse events (nausea, vomiting, diarrhea) that were ≥ grade 3” value (human, in vivo) was ≤ 12%. For the same compound, the “Hypoalbuminemia, Grade 1-2 (%)” value (human, in vivo) was 9 (21%) patients (%), the “Hypocalcemia, Grade 1-2 (%)” value (human, in vivo) was 3 (7%) patients (%) and the “Hypocalcemia, Grade 3 (%)” value (human, in vivo) was 1 (2%) patients (%). The “Hypocalcemia, grade 3 incidence” value (human, in vivo) was 2%, the “Hypokalemia, Grade 1-2 (%)” value (human, in vivo) was 5 (12%) patients (%) and the “Hypokalemia, Grade 3 (%)” value (human, in vivo) was 1 (2%) patients (%). The “Hypokalemia, grade 3 incidence” value (human, in vivo) was 2%, the “Hypomagnesemia, Grade 1-2 (%)” value (human, in vivo) was 7 (17%) patients (%) and the “Hypomagnesemia, Grade 3 (%)” value (human, in vivo) was 1 (2%) patients (%). For the same compound, the “Hypomagnesemia, grade 3 incidence” value (human, in vivo) was 2%, the “Hyponatremia, Grade 1-2 (%)” value (human, in vivo) was 8 (19%) patients (%) and the “Hyponatremia, Grade 3 (%)” value (human, in vivo) was 1 (2%) patients (%). For the same compound, the “Hyponatremia, grade 3 incidence” value (human, in vivo) was 2%, the “Hypophosphatemia, Grade 1-2 (%)” value (human, in vivo) was 10 (24%) patients (%) and the “Hypophosphatemia, Grade 3 (%)” value (human, in vivo) was 6 (14%) patients (%). The “Hypophosphatemia, ≥ grade 3” value (human, in vivo) was 14%, the “Leukopenia, Grade 1-2 (%)” value (human, in vivo) was 12 (29%) patients (%) and the “Leukopenia, Grade 3 (%)” value (human, in vivo) was 5 (12%) patients (%). For the same compound, the “Leukopenia, Grade 4 (%)” value (human, in vivo) was 4 (10%) patients (%), the “Leukopenia, grade 4 events” value (human, in vivo) was 10% and the “Leukopenia, ≥ grade 3” value (human, in vivo) was 21%. The “Lymphopenia, Grade 1-2 (%)” value (human, in vivo) was 18 (43%) patients (%), the “Lymphopenia, Grade 3 (%)” value (human, in vivo) was 12 (29%) patients (%) and the “Lymphopenia, any-grade” value (human, in vivo) was 71%. The “Lymphopenia, ≥ grade 3” value (human, in vivo) was 29%, the “Median duration until recovery, grade 3/4 leukopenia” value (human, in vivo) was 5 days and the “Median duration until recovery, grade 3/4 lymphopenia” value (human, in vivo) was 18 days. For the same compound, the “Median duration until recovery, grade 3/4 neutropenia” value (human, in vivo) was 5 days, the “Nausea, Grade 1-2 (%)” value (human, in vivo) was 31 (74%) patients (%) and the “Nausea, Grade 3 (%)” value (human, in vivo) was 3 (7%) patients (%). The “Nausea, any grade, patients” value (human, in vivo) was 81%, the “Nausea, vomiting, or diarrhea, each, patients” value (human, in vivo) was > 60% and the “Neutropenia, Grade 1-2 (%)” value (human, in vivo) was 5 (12%) patients (%). The “Neutropenia, Grade 3 (%)” value (human, in vivo) was 4 (10%) patients (%), the “Neutropenia, Grade 4 (%)” value (human, in vivo) was 5 (12%) patients (%) and the “Neutropenia, grade 4 events” value (human, in vivo) was 12%. The “Thrombocytopenia, Grade 1-2 (%)” value (human, in vivo) was 13 (31%) patients (%), the “Thrombocytopenia, Grade 3 (%)” value (human, in vivo) was 5 (12%) patients (%) and the “Thrombocytopenia, Grade 4 (%)” value (human, in vivo) was 1 (2%) patients (%). The “Thrombocytopenia, grade 4 events” value (human, in vivo) was 2%, the “Vomiting, Grade 1-2 (%)” value (human, in vivo) was 24 (57%) patients (%) and the “Vomiting, Grade 3 (%)” value (human, in vivo) was 5 (12%) patients (%). For the same compound, the “DLTs at dose levels other than 400 mg QD” value (in vivo) was “No DLTs”, the “Recommended phase 2 dose (RPh2D)” value (once daily on days 1-5 and 8-12 in 21-day cycles) was 300 mg and the “Upper respiratory infection, Grade 3 (%)” value (once-daily adavosertib, n = 42 patients) was 1 (2%) patients (%). For the same compound, the “Median number of treatment cycles, patients with SD” value (advanced solid tumors [4]; 20 patients, range 2-26) was 4 cycles, the “Patients with SD receiving ≥ 11 cycles of treatment” value (advanced solid tumors [4]; of 20 patients with SD) was 5 patients and the “Patients with best response of SD for ≥ 9 months” value (advanced solid tumors [4]; once-daily adavosertib) was 5 patients. For the same compound, the Overall response rate (advanced solid tumors [4]; once-daily adavosertib, 42 enrolled patients, 90% confidence interval [6%, 26%]) was 14%, the “Patients with PR at the 400 mg dose level” value (advanced solid tumors [4]; out of the 3 enrolled, both ovarian cancer, dose-reduced to 300 mg) was 2 patients and the “Patients with PR at the MTD (300 mg)” value (advanced solid tumors [4]; out of the 26 enrolled at the MTD) was 4 patients. For the same compound, the “Preliminary overall response rate” value [5] was 29%, the “Target suppression (phospho-Cdk1 attenuation)” value (phospho-Cdk1; adavosertib twice daily at 25 mg) was “not at 25 mg” and the “Target suppression (phospho-Cdk1 attenuation)” value (phospho-Cdk1; adavosertib twice daily at 200 mg or 225 mg) was “significant target suppression”. The “Reduction of nuclear pY15-Cdk, twice-daily arm, individual patients” value (Wee1 kinase [6]; 2-5 hours after dose 5, 2 of 2 patients) was 84% and 90%, the “Wee1 kinase suppression (pY15-Cdk1/2 reduction), twice-daily arm” value (Wee1 kinase [6]; tumor biopsies 2-5 hours after the fifth dose) was 80-90% and the “Plasma concentrations day 5 versus day 1” value [7] was “higher on day 5 compared to day 1”. For the same compound, the “Nuclear pHH3 levels between baseline and C1D8” value ([8]; 8 patients) was “generally unchanged”, the “Changes in tumor levels of nuclear RAD51” value ([8]; 8 patients, baseline vs C1D8) was “None of the 8 patients evaluable for pharmacodynamic response showed changes” and the “Levels of DNA repair markers (γH2AX and/or pNbs1) at C1D8” value ([8]; both patients with significantly decreased pY15-Cdk) was “significant increases”. For the same compound, the “pHH3 positivity at C1D8, patient 1010056” value ([8]; from 1.1% at baseline, best response PD, p < 0.0001) was 4.1 % cells positive, the “Overall response rate, twice-daily adavosertib” value (advanced solid tumors [9]; 25 enrolled patients, 90% confidence interval [1%, 23%]) was 8% and the “PRs, twice-daily adavosertib” value (advanced solid tumors [9]; among 25 enrolled patients) was 2 patients.
